Consider one compound from ChEMBL document CHEMBL3525945, “Metabolic switching of BILR 355 in the presence of ritonavir. II. Uncovering novel contributions by gut bacteria and aldehyde oxidase” (Drug Metab Dispos, 2012).

The nature of data set [1]: Drug metabolism in human liver S9 fraction assessed as BILR355 formation at 10 uM by LC-MS/MS analysis in presence of NADPH. Type of data set: ADME, subcellular. As to conditions: s9, 10 µM. The method in brief: (§1)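 BILR 402 (10 μM final) was incubated with human liver S9 or cytosol (1 mg/mL protein) in 0.05 M potassium phosphate pH 7.4 at 37 °C. Runs were done with or without 2.5 mM NADPH. Samples at 10, 20, 30 and 60 min were quenched in nevirapine/acetonitrile, filtered and analysed by LC-MS/MS; duplicate.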

The target in a further data set is Cytochrome P450 2D6 (Homo sapiens, UniProt P10635). Briefly: Activity at recombinant CYP2D6 (unknown origin) expressed in baculovirus-infected insect cells assessed as enzyme-mediated drug depletion at 1 to 10 uM by LC-MS/MS analysis in presence of NADPH. The class given is ADME. The method in brief: (§2)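 BILR 402 (1 or 10 μM) with baculovirus/insect-cell recombinant CYPs, levels scaled to average liver content (1A2 2, 2A6 1, 2B6 0.1, 2C9 1.5, 2C19 1.5, 2D6 0.3, 3A4 5 pmol/mL). Buffer 0.1 M potassium phosphate, 5 mM MgCl2, pH 7.4; 2.5 mM NADPH; 37 °C. Non-transfected insect microsomes served as controls. Aliquots taken 0.5–30 min and acetonitrile-quenched; depletion measured by LC-MS/MS with isotope-labelled internal standard.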
Chain of Cytochrome P450 2D6 (P10635 whole entry): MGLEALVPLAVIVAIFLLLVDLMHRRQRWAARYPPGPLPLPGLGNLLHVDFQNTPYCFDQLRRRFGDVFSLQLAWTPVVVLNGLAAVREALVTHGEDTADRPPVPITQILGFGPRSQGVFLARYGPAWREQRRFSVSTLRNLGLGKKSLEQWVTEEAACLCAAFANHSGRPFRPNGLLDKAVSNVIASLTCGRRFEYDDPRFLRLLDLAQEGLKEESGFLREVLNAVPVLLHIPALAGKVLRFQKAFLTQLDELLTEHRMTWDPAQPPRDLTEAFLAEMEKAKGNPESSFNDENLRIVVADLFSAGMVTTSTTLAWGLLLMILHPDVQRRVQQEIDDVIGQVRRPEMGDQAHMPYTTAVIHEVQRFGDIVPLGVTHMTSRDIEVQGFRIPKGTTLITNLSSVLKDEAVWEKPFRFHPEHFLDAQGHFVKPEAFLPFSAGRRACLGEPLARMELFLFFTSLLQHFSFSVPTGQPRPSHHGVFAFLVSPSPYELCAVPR

Data set [2] concerns the target T1, Cytochrome P450 3A4 (Homo sapiens, UniProt P08684). Briefly: Activity at recombinant CYP3A4 (unknown origin) expressed in baculovirus-infected insect cells assessed as enzyme-mediated drug depletion at 1 to 10 uM by LC-MS/MS analysis in presence of NADPH. The class given is ADME. As to conditions: TDE = time-dependent effect. The method in brief:
as §2

Data set [3] deals with T2, Aldehyde oxidase (Homo sapiens, UniProt Q06278).
T2 sequence (Q06278 whole entry): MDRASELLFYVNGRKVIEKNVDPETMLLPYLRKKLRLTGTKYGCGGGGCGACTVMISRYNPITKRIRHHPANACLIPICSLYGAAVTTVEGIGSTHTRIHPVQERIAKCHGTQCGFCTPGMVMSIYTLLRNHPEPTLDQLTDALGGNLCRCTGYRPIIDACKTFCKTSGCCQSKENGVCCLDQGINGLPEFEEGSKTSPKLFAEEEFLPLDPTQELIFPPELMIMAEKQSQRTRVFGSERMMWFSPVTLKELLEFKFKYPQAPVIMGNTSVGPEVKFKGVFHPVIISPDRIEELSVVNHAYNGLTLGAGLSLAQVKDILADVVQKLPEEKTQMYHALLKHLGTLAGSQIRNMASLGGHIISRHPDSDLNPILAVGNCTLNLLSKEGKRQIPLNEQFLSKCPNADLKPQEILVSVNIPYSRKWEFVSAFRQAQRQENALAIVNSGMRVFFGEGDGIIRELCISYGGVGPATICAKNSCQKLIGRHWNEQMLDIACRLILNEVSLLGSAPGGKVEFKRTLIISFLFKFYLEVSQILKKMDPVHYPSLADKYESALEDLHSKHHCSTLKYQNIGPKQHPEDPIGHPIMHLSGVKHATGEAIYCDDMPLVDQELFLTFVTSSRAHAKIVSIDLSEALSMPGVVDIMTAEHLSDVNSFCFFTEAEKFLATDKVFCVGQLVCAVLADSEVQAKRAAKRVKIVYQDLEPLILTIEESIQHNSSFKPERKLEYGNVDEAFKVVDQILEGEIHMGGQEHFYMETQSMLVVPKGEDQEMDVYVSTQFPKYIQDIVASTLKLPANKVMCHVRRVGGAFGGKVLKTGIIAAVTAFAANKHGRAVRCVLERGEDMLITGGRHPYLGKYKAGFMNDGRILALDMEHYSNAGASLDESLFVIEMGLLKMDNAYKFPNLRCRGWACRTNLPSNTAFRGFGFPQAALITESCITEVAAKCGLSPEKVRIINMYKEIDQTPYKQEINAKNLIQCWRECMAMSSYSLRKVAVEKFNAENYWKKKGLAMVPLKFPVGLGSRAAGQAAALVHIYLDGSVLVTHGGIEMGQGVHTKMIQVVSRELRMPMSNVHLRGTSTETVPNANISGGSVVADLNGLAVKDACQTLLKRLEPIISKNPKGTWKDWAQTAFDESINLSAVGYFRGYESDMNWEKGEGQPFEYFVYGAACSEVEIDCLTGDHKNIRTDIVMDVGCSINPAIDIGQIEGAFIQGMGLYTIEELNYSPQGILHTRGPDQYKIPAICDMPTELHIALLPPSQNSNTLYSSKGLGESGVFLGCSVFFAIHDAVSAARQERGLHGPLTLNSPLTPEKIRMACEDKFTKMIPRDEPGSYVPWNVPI
Kind of data set: Activity at human recombinant AO expressed in Escherichia coli cells assessed as enzyme-mediated BILR516 metabolite formation at 5 uM by LC-MS/MS analysis. Type of data set: ADME. The method in brief:
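BILR 402 (5 μM final) incubated with cytosolic extract of E. coli expressing human AO, or control E. coli cytosol lacking AO, 0.1 mg/mL protein, 0.05 M potassium phosphate pH 7.4, 37 °C.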

In data set [4] the target is T2, Aldehyde oxidase. Briefly: Drug metabolism in human liver cytosol assessed as intrinsic clearance for high affinity low capacity site aldehyde-oxidase-mediated BILR516 metabolite formation measured per mg protein after 10 mins by Eadie-Hofstee plot analysis. The class given is ADME, tissue-based. The method in brief:
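Human liver cytosol (0.1 mg/mL) was incubated with BILR 402 at 12 concentrations, 0.061–125 μM, for 10 min at 37 °C in 0.05 M potassium phosphate pH 7.4 without NADPH, within the linear range for protein and time. […] Apparent Km and Vmax were derived from the kinetic data.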

The target of data set [5] is T1, Cytochrome P450 3A4. Kind of data set: Activity at recombinant CYP3A4 (unknown origin) expressed in baculovirus-infected insect cells assessed as enzyme-mediated drug depletion by measuring compound level at 10 uM after 4 mins by LC-MS/MS analysis in presence of NADPH. The class given is ADME. The essentials:
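rCYP3A4 (5 pmol/mL) incubated with BILR 402 at 1 or 10 μM in 0.1 M potassium phosphate/5 mM MgCl2, pH 7.4, with NADPH at 37 °C. Remaining BILR 402 and BILR 355 formed were read at 4 min by LC-MS/MS against a labelled internal standard.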

A further data set has as its system Liver cytosol. Kind of data set: Drug metabolism in human liver cytosol assessed as BILR355 formation at 10 uM by LC-MS/MS analysis. Type of data set: ADME, tissue-based. The essentials: as §1
In another data set the target is Cytochrome P450 2C19 (Homo sapiens, UniProt P33261). Kind of data set: Activity at recombinant CYP2C19 (unknown origin) expressed in baculovirus-infected insect cells assessed as enzyme-mediated drug depletion at 1 to 10 uM by LC-MS/MS analysis in presence of NADPH. The class given is ADME. The method in brief:
as §2

A further data set has as its target Cytochrome P450 2C9 (Homo sapiens, UniProt P11712). Briefly: Activity at recombinant CYP2C9 (unknown origin) expressed in baculovirus-infected insect cells assessed as enzyme-mediated drug depletion at 1 to 10 uM by LC-MS/MS analysis in presence of NADPH. The class given is ADME. The method in brief: as §2

T1 sequence (P08684 whole entry): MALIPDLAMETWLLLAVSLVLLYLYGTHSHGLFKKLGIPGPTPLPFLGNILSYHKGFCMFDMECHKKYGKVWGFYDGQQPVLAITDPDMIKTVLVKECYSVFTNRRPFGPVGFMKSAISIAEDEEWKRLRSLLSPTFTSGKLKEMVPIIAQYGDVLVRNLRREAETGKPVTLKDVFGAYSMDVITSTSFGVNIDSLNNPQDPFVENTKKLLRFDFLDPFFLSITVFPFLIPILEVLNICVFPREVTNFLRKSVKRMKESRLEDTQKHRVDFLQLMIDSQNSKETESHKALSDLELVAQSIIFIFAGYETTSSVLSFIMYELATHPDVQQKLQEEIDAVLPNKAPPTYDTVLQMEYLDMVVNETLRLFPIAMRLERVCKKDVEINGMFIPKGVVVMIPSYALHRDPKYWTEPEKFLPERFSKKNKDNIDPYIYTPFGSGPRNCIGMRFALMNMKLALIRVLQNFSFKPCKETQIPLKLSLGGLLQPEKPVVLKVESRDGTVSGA
Chain of Cytochrome P450 2C19 (P33261 whole entry): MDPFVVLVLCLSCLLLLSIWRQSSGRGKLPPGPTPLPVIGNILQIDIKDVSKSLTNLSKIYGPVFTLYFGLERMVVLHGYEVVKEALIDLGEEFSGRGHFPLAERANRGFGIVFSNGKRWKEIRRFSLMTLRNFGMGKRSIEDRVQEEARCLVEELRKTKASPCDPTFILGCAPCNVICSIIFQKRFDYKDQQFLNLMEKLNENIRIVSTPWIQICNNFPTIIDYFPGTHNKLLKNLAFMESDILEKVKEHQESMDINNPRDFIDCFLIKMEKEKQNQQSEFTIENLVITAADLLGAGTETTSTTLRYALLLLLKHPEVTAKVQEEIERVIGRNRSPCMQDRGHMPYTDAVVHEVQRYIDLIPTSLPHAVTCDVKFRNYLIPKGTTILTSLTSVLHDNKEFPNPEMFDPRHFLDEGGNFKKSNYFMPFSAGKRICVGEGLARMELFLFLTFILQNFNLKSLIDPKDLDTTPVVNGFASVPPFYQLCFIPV
Chain of Cytochrome P450 2C9 (P11712 whole entry): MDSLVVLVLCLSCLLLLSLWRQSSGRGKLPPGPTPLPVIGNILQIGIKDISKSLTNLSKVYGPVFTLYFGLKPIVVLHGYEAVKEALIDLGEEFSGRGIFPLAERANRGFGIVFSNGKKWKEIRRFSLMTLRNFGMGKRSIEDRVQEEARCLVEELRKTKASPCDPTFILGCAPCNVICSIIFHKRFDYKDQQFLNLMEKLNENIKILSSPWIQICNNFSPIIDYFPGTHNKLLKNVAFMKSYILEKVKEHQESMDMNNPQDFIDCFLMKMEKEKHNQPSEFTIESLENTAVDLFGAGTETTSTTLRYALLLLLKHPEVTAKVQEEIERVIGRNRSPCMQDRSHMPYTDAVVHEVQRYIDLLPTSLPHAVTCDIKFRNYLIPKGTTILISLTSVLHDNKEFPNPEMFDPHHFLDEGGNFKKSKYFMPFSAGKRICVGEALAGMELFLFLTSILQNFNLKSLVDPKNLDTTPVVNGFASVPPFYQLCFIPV

For the compound `CCN1c2ncc(CCOc3ccnc4ccccc34)cc2C(=O)N(C)c2cccnc21`, the Drug metabolism entry in data set [1] is “metabolite_detected”; at Cytochrome P450 2D6, “metabolite_not_detected”; at Cytochrome P450 3A4 [2] it was “tde”; at Aldehyde oxidase [3], “metabolite_detected”; at Cytochrome P450 3A4 [5], 5 µM; with Liver cytosol it was “metabolite_not_detected”. Also, the Drug metabolism entry on Cytochrome P450 2C19 and at Cytochrome P450 2C9 was “metabolite_not_detected” throughout. For the same compound, at Aldehyde oxidase [4], the CLHH turned out to be 437 µL/min/mg.
